# Data: ChEMBL document CHEMBL4433251, “Discovery of BR102375, a new class of non-TZD PPARγ full agonist for the treatment of type 2 diabetes” (Bioorg Med Chem Lett, 2019)
# The source made the active and inactive calls. No cut-off for these calls is given here.
# Columns and labels:
# [1] = molecular target: T1, Peroxisome proliferator-activated receptor gamma (Homo sapiens, UniProt P37231); assay: Agonist activity at PPARgamma (unknown origin) assessed as receptor transactivation after 24 hrs by TK-PPRE-Luc expressing cells based luciferase reporter gene assay
# T1 sequence (P37231 whole entry): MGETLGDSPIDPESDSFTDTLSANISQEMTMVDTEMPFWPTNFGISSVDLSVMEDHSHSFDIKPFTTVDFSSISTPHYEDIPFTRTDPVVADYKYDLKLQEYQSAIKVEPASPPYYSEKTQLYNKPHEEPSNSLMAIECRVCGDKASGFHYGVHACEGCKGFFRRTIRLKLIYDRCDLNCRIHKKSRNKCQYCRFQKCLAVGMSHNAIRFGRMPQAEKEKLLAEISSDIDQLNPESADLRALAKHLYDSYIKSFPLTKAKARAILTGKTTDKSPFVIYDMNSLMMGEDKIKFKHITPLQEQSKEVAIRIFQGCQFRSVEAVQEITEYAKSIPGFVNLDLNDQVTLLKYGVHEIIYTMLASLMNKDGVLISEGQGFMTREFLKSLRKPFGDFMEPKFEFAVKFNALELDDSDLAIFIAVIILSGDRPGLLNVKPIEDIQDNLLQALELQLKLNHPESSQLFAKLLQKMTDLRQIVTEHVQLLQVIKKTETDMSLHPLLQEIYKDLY
# Summary of the method: (§1)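 Luciferase reporter gene assay in cells transfected with PPRE and luciferase genes; luciferase induction measured over a range of concentrations to derive EC50 and Amax; Amax expressed as a percentage relative to pioglitazone.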
# [2] = molecular target: T2, Peroxisome proliferator-activated receptor gamma (Homo sapiens) (UniProt P37231); assay: Agonist activity at PPARgamma (unknown origin) assessed as receptor transactivation after 24 hrs by TK-PPRE-Luc expressing cells based luciferase reporter gene assay relative to pioglitazone; summary of the method: as §1
# T2 sequence (whole entry): T1 sequence (P37231 whole entry)
# [3] = molecular target: T3, Peroxisome proliferator-activated receptor gamma (Mus musculus) (UniProt P37238); assay: Agonist activity at GAL4-tagged mouse PPARgamma LBD expressed in monkey CV1 cells assessed as receptor transactivation incubated for 24 hrs by luciferase reporter gene assay relative to telmisartan; type: cell-based
# T3 sequence (whole entry): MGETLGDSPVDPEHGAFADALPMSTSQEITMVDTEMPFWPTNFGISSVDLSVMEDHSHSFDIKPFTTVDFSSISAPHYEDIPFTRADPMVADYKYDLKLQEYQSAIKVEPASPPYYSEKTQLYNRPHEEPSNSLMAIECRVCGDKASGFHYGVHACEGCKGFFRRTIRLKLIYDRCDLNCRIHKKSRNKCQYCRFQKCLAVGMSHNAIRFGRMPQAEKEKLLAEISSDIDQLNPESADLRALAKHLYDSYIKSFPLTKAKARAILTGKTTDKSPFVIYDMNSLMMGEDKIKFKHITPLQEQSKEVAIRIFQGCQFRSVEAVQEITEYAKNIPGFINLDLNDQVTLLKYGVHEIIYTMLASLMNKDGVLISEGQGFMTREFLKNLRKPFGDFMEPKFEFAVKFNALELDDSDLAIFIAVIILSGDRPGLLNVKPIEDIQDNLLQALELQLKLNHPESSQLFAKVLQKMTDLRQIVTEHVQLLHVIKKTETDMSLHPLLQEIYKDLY
# [4] = Cmax in mouse at 10 mg/kg, po; type: ADME, organism-based; set-up: dose 10 mg/kg, route oral; settings: in vivo
# [5] = Tmax in mouse at 10 mg/kg, po; type: ADME, organism-based; settings: in vivo
# [6] = Stability in dog liver microsomes assessed as parent compound remaining at 30 mins; type: ADME, Canis lupus familiaris, Microsome; settings: read-out: Stability
# Summary of the method: (§2)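 Compound incubated with liver microsomes (mouse, rat, dog, human) for 30 min; stability expressed as % of parent concentration remaining.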
# [7] = Half life in mouse at 10 mg/kg, po; type: ADME, organism-based; settings: in vivo
# [8] = molecular target: T4, CYP1A2 (Homo sapiens, UniProt P05177); assay: Inhibition of CYP1A2 (unknown origin) assessed as enzyme remaining activity at 10 uM; type: ADME; settings: read-out: INH
# T4 sequence (P05177 whole entry): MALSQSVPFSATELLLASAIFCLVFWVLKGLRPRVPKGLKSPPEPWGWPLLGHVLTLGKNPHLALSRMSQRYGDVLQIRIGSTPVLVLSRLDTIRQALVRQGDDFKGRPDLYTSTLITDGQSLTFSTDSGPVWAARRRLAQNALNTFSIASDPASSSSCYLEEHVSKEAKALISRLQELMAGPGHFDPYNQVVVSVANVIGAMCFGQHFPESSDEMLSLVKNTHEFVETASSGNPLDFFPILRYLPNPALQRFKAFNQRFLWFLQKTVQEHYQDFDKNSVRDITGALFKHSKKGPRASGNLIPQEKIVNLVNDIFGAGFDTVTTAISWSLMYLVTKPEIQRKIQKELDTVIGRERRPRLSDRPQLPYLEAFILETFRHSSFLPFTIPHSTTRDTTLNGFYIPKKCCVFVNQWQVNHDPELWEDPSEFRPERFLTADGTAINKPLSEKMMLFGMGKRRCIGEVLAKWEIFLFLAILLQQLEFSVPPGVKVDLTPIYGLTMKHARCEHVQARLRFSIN
# Summary of the method: (§3)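 CYP isoforms 1A2, 2C9, 2C19, 2D6, 3A4: % remaining enzyme activity in presence of 10 uM compound.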
# [9] = molecular target: CYP3A4 (Homo sapiens, UniProt P08684); assay: Inhibition of CYP3A4 (unknown origin) assessed as percentage remaining activity at 10 uM; type: ADME; settings: read-out: INH; summary of the method: as §3
# CYP3A4, sequence (P08684 whole entry): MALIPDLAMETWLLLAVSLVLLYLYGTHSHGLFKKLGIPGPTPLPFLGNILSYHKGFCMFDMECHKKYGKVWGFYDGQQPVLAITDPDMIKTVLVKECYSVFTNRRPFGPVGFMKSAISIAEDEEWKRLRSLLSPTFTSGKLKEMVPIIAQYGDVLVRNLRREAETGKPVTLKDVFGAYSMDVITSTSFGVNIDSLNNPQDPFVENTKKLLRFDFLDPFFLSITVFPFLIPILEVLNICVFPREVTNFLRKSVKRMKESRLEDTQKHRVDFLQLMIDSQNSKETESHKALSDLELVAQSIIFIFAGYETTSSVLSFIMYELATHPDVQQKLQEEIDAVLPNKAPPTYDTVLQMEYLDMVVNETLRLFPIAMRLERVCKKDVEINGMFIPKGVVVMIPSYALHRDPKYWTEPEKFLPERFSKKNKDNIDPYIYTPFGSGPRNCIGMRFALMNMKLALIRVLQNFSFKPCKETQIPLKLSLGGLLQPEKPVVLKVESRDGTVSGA
# [10] = AUClast in mouse at 10 mg/kg, po; type: ADME, organism-based; set-up: dose 10 mg/kg, route oral, time 0 - last; settings: in vivo
# [11] = molecular target: CYP2C9 (Homo sapiens, UniProt P11712); assay: Inhibition of CYP2C9 (unknown origin) assessed as enzyme remaining activity at 10 uM; type: ADME; settings: read-out: INH; summary of the method: as §3
# CYP2C9, sequence (P11712 whole entry): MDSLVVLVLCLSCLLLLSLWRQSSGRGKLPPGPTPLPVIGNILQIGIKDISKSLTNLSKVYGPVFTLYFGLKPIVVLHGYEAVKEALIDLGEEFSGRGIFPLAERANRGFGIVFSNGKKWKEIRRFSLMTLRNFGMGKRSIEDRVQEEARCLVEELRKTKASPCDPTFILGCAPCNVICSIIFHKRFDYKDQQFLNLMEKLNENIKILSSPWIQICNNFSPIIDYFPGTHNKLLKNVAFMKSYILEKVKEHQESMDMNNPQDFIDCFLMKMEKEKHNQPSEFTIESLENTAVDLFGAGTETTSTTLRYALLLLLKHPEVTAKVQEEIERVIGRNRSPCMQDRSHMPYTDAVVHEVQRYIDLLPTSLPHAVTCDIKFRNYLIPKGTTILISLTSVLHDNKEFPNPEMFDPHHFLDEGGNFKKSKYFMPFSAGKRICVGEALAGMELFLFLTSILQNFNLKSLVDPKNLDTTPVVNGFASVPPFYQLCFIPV
# [12] = molecular target: hERG (KCNH2) (Homo sapiens, UniProt Q12809); assay: Inhibition of human ERG at 10 uM
# hERG (KCNH2), sequence (Q12809 whole entry): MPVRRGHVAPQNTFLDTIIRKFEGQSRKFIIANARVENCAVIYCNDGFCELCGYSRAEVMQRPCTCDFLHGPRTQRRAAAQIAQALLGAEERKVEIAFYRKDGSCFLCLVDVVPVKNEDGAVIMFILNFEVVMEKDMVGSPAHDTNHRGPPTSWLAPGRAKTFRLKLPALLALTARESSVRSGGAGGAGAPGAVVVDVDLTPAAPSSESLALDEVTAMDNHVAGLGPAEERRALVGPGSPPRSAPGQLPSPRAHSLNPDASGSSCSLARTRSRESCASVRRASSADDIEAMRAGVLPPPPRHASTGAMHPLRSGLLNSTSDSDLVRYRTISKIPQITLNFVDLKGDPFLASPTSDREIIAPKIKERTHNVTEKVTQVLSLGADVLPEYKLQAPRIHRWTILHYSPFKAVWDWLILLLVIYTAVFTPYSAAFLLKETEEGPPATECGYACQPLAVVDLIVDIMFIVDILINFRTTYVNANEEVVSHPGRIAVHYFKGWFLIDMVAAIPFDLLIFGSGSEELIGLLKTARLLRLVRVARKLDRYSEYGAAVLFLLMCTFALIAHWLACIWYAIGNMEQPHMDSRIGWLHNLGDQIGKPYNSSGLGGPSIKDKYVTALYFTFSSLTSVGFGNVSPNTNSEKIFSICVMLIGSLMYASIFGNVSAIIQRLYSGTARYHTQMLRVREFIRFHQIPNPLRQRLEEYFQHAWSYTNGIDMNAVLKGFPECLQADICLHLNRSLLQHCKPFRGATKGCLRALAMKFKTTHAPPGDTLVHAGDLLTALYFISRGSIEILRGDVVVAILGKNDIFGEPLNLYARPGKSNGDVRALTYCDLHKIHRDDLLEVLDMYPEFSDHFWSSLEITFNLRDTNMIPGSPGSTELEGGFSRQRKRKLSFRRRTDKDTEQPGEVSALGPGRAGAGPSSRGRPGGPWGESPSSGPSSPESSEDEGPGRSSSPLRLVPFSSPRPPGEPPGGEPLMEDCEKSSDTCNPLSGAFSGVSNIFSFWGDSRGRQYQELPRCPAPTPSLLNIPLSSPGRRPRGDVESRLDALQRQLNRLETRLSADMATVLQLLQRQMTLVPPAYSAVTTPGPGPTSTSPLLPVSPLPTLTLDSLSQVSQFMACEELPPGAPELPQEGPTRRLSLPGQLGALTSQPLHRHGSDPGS
# Summary of the method: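 hERG: % inhibition measured at 10 µM.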
# [13] = molecular target: CYP2C19 (Homo sapiens, UniProt P33261); assay: Inhibition of CYP2C19 (unknown origin) assessed as percentage remaining activity at 10 uM; type: ADME; settings: read-out: INH; summary of the method: as §3
# CYP2C19, sequence (P33261 whole entry): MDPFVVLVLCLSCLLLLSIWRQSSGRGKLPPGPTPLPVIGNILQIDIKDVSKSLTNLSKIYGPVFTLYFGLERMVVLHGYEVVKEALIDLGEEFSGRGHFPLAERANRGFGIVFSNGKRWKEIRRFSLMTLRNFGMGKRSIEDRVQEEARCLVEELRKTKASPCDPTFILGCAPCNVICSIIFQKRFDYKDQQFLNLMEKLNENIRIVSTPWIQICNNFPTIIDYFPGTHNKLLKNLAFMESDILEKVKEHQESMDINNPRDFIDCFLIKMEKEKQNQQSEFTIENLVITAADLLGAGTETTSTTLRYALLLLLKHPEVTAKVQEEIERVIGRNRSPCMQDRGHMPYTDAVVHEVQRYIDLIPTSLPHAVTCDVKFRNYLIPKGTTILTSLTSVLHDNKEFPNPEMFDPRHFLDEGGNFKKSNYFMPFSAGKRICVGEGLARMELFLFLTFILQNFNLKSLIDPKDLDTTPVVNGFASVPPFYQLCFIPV
# [14] = Stability in mouse liver microsomes assessed as parent compound remaining at 30 mins; type: ADME, Microsome; settings: read-out: Stability; summary of the method: as §2
# [15] = molecular target: CYP2D6 (Homo sapiens, UniProt P10635); assay: Inhibition of CYP2D6 (unknown origin) assessed as percentage remaining activity at 10 uM; type: ADME; settings: read-out: INH; summary of the method: as §3
# CYP2D6, sequence (P10635 whole entry): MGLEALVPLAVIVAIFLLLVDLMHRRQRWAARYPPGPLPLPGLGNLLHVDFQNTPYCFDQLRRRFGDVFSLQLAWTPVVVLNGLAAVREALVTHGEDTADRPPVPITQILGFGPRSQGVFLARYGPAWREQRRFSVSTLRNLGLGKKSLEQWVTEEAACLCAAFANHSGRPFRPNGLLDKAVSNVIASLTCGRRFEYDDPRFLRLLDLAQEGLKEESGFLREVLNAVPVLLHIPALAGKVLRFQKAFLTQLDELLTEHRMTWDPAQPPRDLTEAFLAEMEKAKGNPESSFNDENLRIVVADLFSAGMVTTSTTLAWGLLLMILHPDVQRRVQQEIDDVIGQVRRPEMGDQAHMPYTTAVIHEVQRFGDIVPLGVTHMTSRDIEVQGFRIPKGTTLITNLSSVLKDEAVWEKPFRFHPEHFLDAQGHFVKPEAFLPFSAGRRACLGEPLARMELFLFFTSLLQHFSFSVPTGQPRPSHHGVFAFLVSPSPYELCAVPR
# [16] = Stability in human liver microsomes assessed as parent compound remaining at 30 mins; type: ADME, Microsome; settings: read-out: Stability; summary of the method: as §2
# [17] = Stability in rat liver microsomes assessed as parent compound remaining at 30 mins; type: ADME, Microsome; settings: read-out: Stability; summary of the method: as §2
# [18] = test system: Mus musculus; assay: Antidiabetic activity in db/db mouse assessed as reduction in blood glucose level at 30 mg/kg, po administered daily once for 2 weeks and measured on day 14 by OGTT method; type: functional, organism-based
# [19] = test system: Mus musculus; assay: Antidiabetic activity in db/db mouse assessed as reduction in random blood glucose level at 30 mg/kg, po administered daily once for 2 weeks; type: functional, organism-based
# [20] = test system: Mus musculus; assay: Antidiabetic activity in db/db mouse assessed as reduction in body weight gain at 30 mg/kg, po administered daily once for 2 weeks; type: functional, organism-based
# [21] = Toxicity in db/db mouse assessed as reduction in food intake at 30 mg/kg, po administered daily once and measured on day 7; type: organism-based; settings: in vivo
EC50 [1],%max [2],%max [3],SMILES,further results
1.39 µM,82%,,CCCCc1nc(C)c(Cc2nc(Cc3cccc(F)c3)no2)c(=O)n1Cc1ccc(-c2ccccc2-c2noc(=O)[nH]2)cc1,
,,136%,CCCCc1nc(C)c(Cc2nc(C)no2)c(=O)n1Cc1ccc(-c2ccccc2-c2noc(=O)[nH]2)cc1,
,,233%,CCCCc1nc(C)c(Cc2noc(C(C)C)n2)c(=O)n1Cc1ccc(-c2ccccc2-c2noc(=O)[nH]2)cc1,
2.55 µM,102%,,CCCCc1nc(C(C)C)c(Cc2nc(C3CC3)no2)c(=O)n1Cc1ccc(-c2ccccc2-c2noc(=O)[nH]2)cc1,
1.14 µM,92%,,CCCCc1nc(C(C)C)c(Cc2nc(Cc3ccccc3)no2)c(=O)n1Cc1ccc(-c2ccccc2-c2noc(=O)[nH]2)cc1,
,,79%,CCCCc1nc(C(C)C)c(Cc2nnc(C)s2)c(=O)n1Cc1ccc(-c2ccccc2-c2noc(=O)[nH]2)cc1,
1.32 µM,101%,,CCCCc1nc(C)c(Cc2nc(C(C)C)no2)c(=O)n1Cc1ccc(-c2ccccc2-c2noc(=O)[nH]2)cc1,
4.21 µM,68%,,CCCCc1nc(C)c(Cc2nc(CCOC)no2)c(=O)n1Cc1ccc(-c2ccccc2-c2noc(=O)[nH]2)cc1,
0.59 µM,123%,,CCCCc1nc(C(C)C)c(Cc2nc(C(C)(C)C)no2)c(=O)n1Cc1ccc(-c2ccccc2-c2noc(=O)[nH]2)cc1,Cmax [4]: 0.547 µg/mL; Tmax [5]: 19.8 min; remaining at 0.5 h [6]: 13%; half-life [7]: 49.2 min; activity at 10 µM [8]: 92%; activity at 10 µM [9]: 50%; AUC(0-t) [10]: 0.581 µg·h/mL; activity at 10 µM [11]: 33%; inhibition at 10 µM [12]: 16%; activity at 10 µM [13]: 78%; remaining at 0.5 h [14]: 24%; activity at 10 µM [15]: 89%; remaining at 0.5 h [16]: 12%; remaining at 0.5 h [17]: 13%
,,150%,CCCCc1nc(C)c(Cc2noc(-c3ccccc3F)n2)c(=O)n1Cc1ccc(-c2ccccc2-c2noc(=O)[nH]2)cc1,
4.25 µM,89%,,CCCCc1nc(C)c(Cc2nc(C3CC3)no2)c(=O)n1Cc1ccc(-c2ccccc2-c2noc(=O)[nH]2)cc1,
1.38 µM,72%,,CCCCc1nc(C)c(Cc2nc(Cc3cc(F)cc(F)c3)no2)c(=O)n1Cc1ccc(-c2ccccc2-c2noc(=O)[nH]2)cc1,
1.48 µM,80%,,CCCCc1nc(C(C)C)c(Cc2nc(Cc3ccc(F)cc3)no2)c(=O)n1Cc1ccc(-c2ccccc2-c2noc(=O)[nH]2)cc1,
,,180%,CCCCc1nc(C(C)C)c(Cc2nnc(C(C)(C)C)s2)c(=O)n1Cc1ccc(-c2ccccc2-c2noc(=O)[nH]2)cc1,
,,258%,CCCCc1nc(C)c(Cc2noc(C(C)(C)C)n2)c(=O)n1Cc1ccc(-c2ccccc2-c2noc(=O)[nH]2)cc1,
,,61%,CCCCc1nc(C)c(Cc2nc(C)n[nH]2)c(=O)n1Cc1ccc(-c2ccccc2-c2noc(=O)[nH]2)cc1,
,,80%,CCCCc1nc(C(C)C)c(Cc2nnc(C)o2)c(=O)n1Cc1ccc(-c2ccccc2-c2noc(=O)[nH]2)cc1,
,,71%,CCCCc1nc(C)c(Cc2nnc(-c3ccc(F)cc3)[nH]2)c(=O)n1Cc1ccc(-c2ccccc2-c2noc(=O)[nH]2)cc1,
,,71%,CCCCc1nc(C)c(Cc2nnc(C)s2)c(=O)n1Cc1ccc(-c2ccccc2-c2noc(=O)[nH]2)cc1,
,,,CCc1ccc(CCOc2ccc(CC3SC(=O)NC3=O)cc2)nc1 (stereo not drawn) [PIOGLITAZONE],Activity [18]: Active; Activity [19]: Active; Activity [20]: inactive; Activity [21]: Toxic
1.05 µM,93%,207%,CCCCc1nc(C(C)C)c(Cc2nc(C)no2)c(=O)n1Cc1ccc(-c2ccccc2-c2noc(=O)[nH]2)cc1,
3.39 µM,60%,,CCCCc1nc(C)c(Cc2nc(COC)no2)c(=O)n1Cc1ccc(-c2ccccc2-c2noc(=O)[nH]2)cc1,
1.75 µM,105%,,CCCCc1nc(C)c(Cc2nc(Cc3ccccc3)no2)c(=O)n1Cc1ccc(-c2ccccc2-c2noc(=O)[nH]2)cc1,
,,79%,CCCCc1nc(C(C)C)c(Cc2nc(C)ns2)c(=O)n1Cc1ccc(-c2ccccc2-c2noc(=O)[nH]2)cc1,
,,93%,CCCCc1nc(C)c(Cc2nc(C)ns2)c(=O)n1Cc1ccc(-c2ccccc2-c2noc(=O)[nH]2)cc1,
,,73%,CCCCc1nc(C(C)C)c(Cc2nnc(-c3ccc(OC)cc3)o2)c(=O)n1Cc1ccc(-c2ccccc2-c2noc(=O)[nH]2)cc1,
2.41 µM,81%,,CCCCc1nc(C)c(Cc2nc(Cc3ccc(F)cc3)no2)c(=O)n1Cc1ccc(-c2ccccc2-c2noc(=O)[nH]2)cc1,
